# Bioassay records from PubChem BioAssay.
# An excerpt weighted towards active compounds, which were near 1.8% of everything screened.
# NR1D1 modulator: modulators of Rev-erb alpha DNA binding, primary screen, biochemical, FITC-DNA, fluorescence polarization, uHTS. Rev-erbα–FITC-DNA binding, 90 min. activity, % at 10 µM. hit rate 0.79% among 370,000;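 active = activity above about 14%, limit read from the data; passing the limit was not always enough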;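 also: 0% = DMSO wells with 35 nM protein and 100% = DMSO wells with 750 nM protein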
# Target sequence (P20393 whole entry, looked up): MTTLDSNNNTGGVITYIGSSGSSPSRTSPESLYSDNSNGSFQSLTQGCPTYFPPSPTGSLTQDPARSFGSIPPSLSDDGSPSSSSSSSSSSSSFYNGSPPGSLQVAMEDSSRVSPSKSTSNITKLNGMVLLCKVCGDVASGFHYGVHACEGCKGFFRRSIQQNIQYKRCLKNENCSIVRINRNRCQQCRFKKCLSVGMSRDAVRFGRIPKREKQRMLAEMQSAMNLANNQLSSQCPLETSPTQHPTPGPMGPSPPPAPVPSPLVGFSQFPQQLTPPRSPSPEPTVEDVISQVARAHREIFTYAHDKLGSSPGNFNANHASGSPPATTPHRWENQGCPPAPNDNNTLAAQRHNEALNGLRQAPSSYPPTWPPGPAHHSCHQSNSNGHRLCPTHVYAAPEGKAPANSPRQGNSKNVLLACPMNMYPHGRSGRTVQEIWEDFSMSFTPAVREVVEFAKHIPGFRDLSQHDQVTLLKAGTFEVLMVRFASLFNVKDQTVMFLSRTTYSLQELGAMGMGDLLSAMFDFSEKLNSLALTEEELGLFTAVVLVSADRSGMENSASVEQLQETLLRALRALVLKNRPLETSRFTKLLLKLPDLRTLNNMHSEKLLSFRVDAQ
# TbMetRS inhib: T. brucei MetRS inhibitors, primary screen, biochemical, luminescence | inhibition, % at 11.9 µM | hit rate 0.4% among 360,000 | AID 624268, 2012 | purified T. brucei MetRS, ATP depletion, Kinase-Glo luminescence | methionyl-tRNA synthetase (Trypanosoma brucei brucei);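 active = inhibition above a per-plate cutoff of the control wells' mean inhibition plus 3 SD, cut at about 5.5% in these data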;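 also: 0% = DMSO wells median and 100% = median of wells with control inhibitor compound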
#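 Test system – parasite MetRS enzyme · Reagent – substrates ATP, L-methionine and bulk Escherichia coli tRNA · Doses – 11.9 µM compound single dose, 0.9% DMSO · Times – 15 min enzyme-compound preincubation, 2 h reaction, 10 min detection, 25 °C · Signal – Kinase-Glo luminescence, ATP depletion format · Controls – DMSO-only wells as low control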
# Rin1 Abl inh: inhibitors of Rin1-Abl protein binding, primary screen, biochemical, TR-FRET; Tyrosine-protein kinase ABL1 (Homo sapiens) + Ras and Rab interactor 1 (Homo sapiens), …; inhibition, % at 7.35 µM; hit rate 0.4% among 360,000; in the data active = inhibition above about 5%, passing the limit was not always enough
# PG9 binder: binders of HIV-1 gp120 antibody PG9, primary screen, biochemical, TR-FRET | HIV-1 gp120 / PG9 antibody interaction | TR-FRET gp120-PG9 antibody binding | inhibition, % at 6.7 µM | hit rate 0.43% among 360,000; in the data active = inhibition above about 8.5%
# Rin1-Abl confirm: Rin1-Abl binding inhibitor retest, confirmation, biochemical, TR-FRET; shares compounds with Rin1 Abl inh; inhibition, % at 7.35 µM; purified proteins; AID 602124, 2011; hit rate 49% among 1,300
# GFP quench-1: GFP fluorescence inhibitors and quenchers, artefact control for Rin1-Abl interaction inhibitor project, biochemical; inhibitors/quenchers counterscreen; shares compounds with Rin1 Abl inh; inhibition, % at 6.75 µM; AID 602125, 2011; hit rate 8.5% among 1,300;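 also: ABL1-eGFP fusion protein alone without its partner RIN1-SBP; 0% = protein with vehicle and 100% = wells lacking protein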
# GFP quench DR: GFP fluorescence inhibitors and quenchers, dose response, artefact control for Rin1-Abl interaction inhibitor project, biochemical. 230 tested, under 10 active. IC50, µM. shares compounds with Rin1 Abl inh. GFP fluorescence interference/quenching counterscreen; call rule not given here;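 also: ABL1-eGFP fusion protein alone without its RIN1 binding partner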
# GFP quench-2: GFP fluorescence inhibitors and quenchers, late-stage follow-up, artefact control for Rin1-Abl interaction inhibitor project, biochemical, dose response; 25 tested, under 10 active; GFP fluorescence quenching counterscreen; shares compounds with Rin1 Abl inh; AID 602397, 2012; IC50, µM; call rule not given here
# The depositor's hits bear a star; / = not tested or not shown. Rule as the data show it, unless noted: active = inhibition above about 6.5%; inactive = the rest.
SMILES,NR1D1 modulator,TbMetRS inhib,Rin1 Abl inh,PG9 binder,Rin1-Abl confirm,GFP quench-1,others
OC[C@@H](O)C(O)[C@@H](O)CO (some centres not stated),-3.6,-0.1,-0.6,-0.8,/,/,
Cc1cccc(NC(=O)[C@@H](CC(C)C)NC(=O)[C@@H]2Cc3ccccc3CN2)c1,-8.0,-0.7,29.5*,-0.5,2.2,1.1,
Cc1cc(=O)n(-c2ccc(C(=O)O)cc2)[nH]1,1.6,1.2,8.3*,0.0,0.0,-0.7,
COc1ccc(CC(=O)OCC(=O)NCc2ccccc2Cl)cc1OC,2.2,0.1,10.1*,-1.3,3.2,-0.4,
O=C1CCC([N+](=O)[O-])C(c2ccc(Br)cc2)N1 (configuration not stated),1.1,0.0,10.6*,1.1,8.1*,-1.4,
CCCNC(=O)c1cc(C2CCCCN2C(=O)c2ccc3c(c2)CCO3)on1 (configuration not stated),-5.3,-0.1,15.0*,2.4,-2.5,0.8,
COc1ccc(/C=C/S(=O)(=O)NCc2ccccc2)c(CNC(=O)OC(C)(C)C)c1,3.3,/,/,/,/,/,
COc1cc(OC)cc(C(=O)Nc2ccc(S(=O)(=O)Nc3cnc4ccccc4n3)cc2)c1,-4.9,2.9,-1.2,-1.3,/,/,
CC[C@]12c3[nH]c4ccc(Cl)cc4c3CCN1C(=O)[C@@H](CC(=O)NCCCN(C)C)C[C@@H]2C(=O)N1CCN(C(=O)c2ccco2)CC1,-5.5,-1.4,21.9*,-1.9,21.7*,-0.8,GFP quench DR=>67.5
Cc1ccc(CNC(=O)Cc2ccc(NC3=NC4CS(=O)(=O)CC4S3)cc2)cc1 (configuration not stated),-2.4,-0.3,10.5*,-0.7,6.3,0.8,
O=C(Cn1ccc(NC(=O)OCc2ccccc2)nc1=O)NCCCN1CCCC1=O,-3.2,-0.8,11.7*,-2.0,6.6*,-0.1,
CC(=O)OCC(=O)[C@@]12OC(C)(C)O[C@@H]1CC1C3C[C@H](F)C4=CC(=O)C=C[C@]4(C)[C@@]3(F)[C@@H](O)C[C@@]12C (some centres not stated),2.1,/,/,/,/,/,
O=C(O)CSc1nnnn1-c1ccc2c(c1)OCCO2,-4.8,1.1,0.8,0.9,/,/,
COc1ccc(C(=O)Nc2ccc(O)cc2C(=O)O)cc1,1.0,-0.8,10.9*,1.5,9.8*,1.8,
O=S(=O)(Nc1nc2ccccc2nc1Cl)c1ccc(Cl)cc1,-8.3,0.2,-2.8,3.1,/,/,
O=S(=O)(CS(=O)(=O)c1ccccc1Br)c1ccccc1Br,0.5,/,/,0.1,/,/,
COCCNC(=O)c1cc2c3ccccc3n(C)c2s1,1.9,-0.1,31.2*,-2.1,22.1*,-1.2,GFP quench DR=>67.5
O[C@H](COc1ccc(Cl)cc1)CN1CCC(C(O)(c2ccccc2)c2ccccc2)CC1,-0.3,/,/,/,/,/,
Cc1ccc(C(=O)O/N=C(\N)c2cccnc2)cc1[N+](=O)[O-],1.4,0.2,6.9*,-2.1,-1.4,-1.8,
CCCCCCCCN1C(=O)[C@@H](CC(=O)N2CCN(C(=O)c3ccco3)CC2)C[C@@]2(C(=O)OC)C1=C[C@H](C1CCCC1)O[C@@H]2C,2.2,/,/,-1.1,/,/,
COC(=O)c1ccc(CSc2nnc(CNC(=O)COc3ccc(Cl)cc3)o2)o1,2.1,-0.3,17.1*,-0.6,18.6*,0.0,GFP quench DR=>67.5
COC(=O)C1=C(C)N(Cc2ccc(Br)cc2)C(=S)NC1c1ccccc1 (configuration not stated),8.6,/,/,1.2,/,/,
COC(=O)c1cc2c(c3c4cc(OC)ccc4n(S(=O)(=O)c4cccc(C)c4)c13)C(=O)N(Cc1ccccc1OC)C2,7.8,/,/,-0.8,/,/,
